# Reference: ChEMBL document CHEMBL3792364, “Identification and biological activity of 6-alkyl-substituted 3-methyl-pyridine-2-carbonyl amino dimethyl-benzoic acid EP4 antagonists” (Bioorg Med Chem Lett, 2016)
# Activity calls are given as the source filed them. No cut-off for these calls is given here.
# Experiments:
# Rattus norvegicus [1] = test: Antiinflammatory activity in rat MIA model assessed as inhibition of differential weight bearing at 5 mg/kg, po measured 30 mins post dose by incapacitance test; format: functional, organism-based
# How it was run: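 MIA 0.3 mg in 50 µL saline injected into right knee and saline into left knee of rats on day 0. Day 12: randomized, single oral dose in 10% acacia in water plus 0.05% antifoam at 0.3–10 mg/kg, with diclofenac 5 mg/kg. Hind-limb weight distribution measured by incapacitance tester 30 min post dose. n = 5/group, Dunnett's test versus vehicle.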
# Rattus norvegicus [2] = test: Antiinflammatory activity in rat adjuvant induced arthritis model assessed as suppression of Mycobacterium tuberculosis H37 RA induced paw swelling at 10 mg/kg measured from day 11 to 15 relative to vehicle control; format: functional, organism-based
# How it was run: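 Rat adjuvant-induced arthritis: paw widths measured, then 0.25 mg adjuvant (Mycobacterium tuberculosis H37 RA) in 100 µl mineral oil given intradermally at tail base (day 0). On day 11, width of both paws was re-measured as percent change from day 0, and rats were randomized on this and body weight before dosing. Rats were euthanized day 15 without further dosing and paw width measured.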
# [3] = target: T1, Prostaglandin E2 receptor EP4 subtype (Homo sapiens, UniProt P35408); test: Antagonist activity against human EP4 expressed in HEK293 cells assessed as inhibition of PGE2-stimulated production of cAMP incubated for 20 mins by HTRF assay; format: functional, cell-based
# T1 sequence (P35408 whole entry): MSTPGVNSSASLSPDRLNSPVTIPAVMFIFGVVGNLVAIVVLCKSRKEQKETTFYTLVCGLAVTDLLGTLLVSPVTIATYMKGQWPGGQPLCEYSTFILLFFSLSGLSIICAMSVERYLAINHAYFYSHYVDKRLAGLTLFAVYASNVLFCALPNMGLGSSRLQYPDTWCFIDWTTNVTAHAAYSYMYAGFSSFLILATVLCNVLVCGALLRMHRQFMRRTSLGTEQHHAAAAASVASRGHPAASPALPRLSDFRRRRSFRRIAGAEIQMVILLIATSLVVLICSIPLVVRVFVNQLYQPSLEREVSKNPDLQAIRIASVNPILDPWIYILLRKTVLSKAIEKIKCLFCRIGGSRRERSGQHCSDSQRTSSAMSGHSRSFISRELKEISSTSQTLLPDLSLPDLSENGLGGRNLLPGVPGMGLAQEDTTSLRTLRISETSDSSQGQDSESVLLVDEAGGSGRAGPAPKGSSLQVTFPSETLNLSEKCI
# [4] = target: T1, Prostaglandin E2 receptor EP4 subtype; test: Antagonist activity against EP4 in human whole blood assessed as reversal of PGE2-mediated suppression of LPS-induced TNF-alpha production preincubated for 30 mins followed by LPS stimulation measured after 20 to 24 hrs by enzyme immunoassay; format: tissue-based
# How it was run: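 Pooled blood from donors free of NSAIDs or celecoxib for 48 h and of glucocorticoids for 2 weeks. Blood pretreated 30 min at 37 °C, 5% CO2 with compound in DMSO (7-point curve, triplicate). LPS […] ± 10 nM PGE2 (final) added, then incubated 20–24 h. Plasma TNFα read at A450-A650. IC50 from sigmoidal nonlinear fit; geometric mean of independent runs.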
# [5] = Aqueous solubility of compound at pH 6 at 2 mM after 20 hrs by HPLC; format: physicochemical; settings: aqueous medium
# How it was run: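 Samples in DMSO dried 12 h, then redissolved at pH 6 at a 2 mM target concentration. Stirred 20 h, filtered through 0.7 µm GF filter. Filtrate concentration measured by HPLC against a DMSO standard curve.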
Structure (SMILES),Activity (Rattus norvegicus [1]),Activity (Rattus norvegicus [2]),IC50 [3],IC50 [4],"solubility at 20 h, 2000 µM [5]"
O=C(O)Cc1ccccc1Nc1c(Cl)cccc1Cl,Active,Active,–,–,–
COC1CCN(c2ccc(C)c(C(=O)Nc3c(C)cc(C(=O)O)cc3C)n2)CC1,–,–,96.7 nM,–,–
Cc1ccc(N2CCCC(CO)C2)nc1C(=O)Nc1c(C)ccc(C(=O)O)c1C (stereo unspecified),–,–,14.2 nM,2890 nM,–
Cc1ccc(N2CCC(O)CC2)nc1C(=O)Nc1c(C)ccc(C(=O)O)c1C,–,–,19.5 nM,1450 nM,784 µg/mL
Cc1ccc(N2CCC(C)(O)CC2)nc1C(=O)Nc1c(C)cc(C(=O)O)cc1C,–,–,39.8 nM,3600 nM,817 µg/mL
